Screens deposited in PubChem BioAssay by Sanford-Burnham Center for Chemical Genomics.
DNMT1 inh: inhibitors of human DNMT1 | DNMT1 molecular beacon, Hinp1I cleavage, fluorescence | inhibition (reported as % activation of signal), % at 10 µM | AID 588458 | actives 0.83% (n = 360,000); in the data active = inhibition above about 50%
STEP block: STEP (human) phosphatase inhibition; P54829; recombinant STEP, OMFP fluorogenic substrate, fluorescence; inhibition, % at 20 µM; actives 0.25% (n = 360,000); AID 588621;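 active = inhibition at 20 µM, scaled per plate between control wells, above about 37%, limit read from the data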;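 note: 0% = DMSO with enzyme and substrate and 100% = substrate only without enzyme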
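Assay system: isolated STEP enzyme. Buffer or medium: pH 6.0 Bis-Tris with DTT and Tween 20. Also added: fluorogenic phosphatase substrate OMFP at 25 µM final. Dosing: 20 µM, 1% DMSO. Timing: 20 min reaction, room temperature, in the dark. Measured by: fluorescence intensity, excitation 480 nm, emission 540 nm. Evaluation: normalized % inhibition.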
LMPTP inh: blocks human LMPTP phosphatase | inhibition, % at 20 µM | actives 0.22% (n = 360,000) | recombinant LMPTP-A, OMFP fluorogenic substrate, fluorescence intensity;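 active = compounds that cut the enzyme signal by at least half of the control window in the single-dose screen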;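 note: plate controls were DMSO wells with enzyme plus substrate for no effect and substrate without enzyme for full effect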
Target sequence (P24666 whole entry, looked up): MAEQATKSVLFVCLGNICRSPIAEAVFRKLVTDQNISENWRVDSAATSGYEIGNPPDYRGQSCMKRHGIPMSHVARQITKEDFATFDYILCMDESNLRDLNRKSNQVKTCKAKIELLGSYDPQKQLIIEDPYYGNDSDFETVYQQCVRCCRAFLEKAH
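Assay system: LMPTP-A phosphatase enzyme | Input: 0.625 nM enzyme | Also added: Fluorogenic phosphatase substrate OMFP at 400 µM final | Compound dosing: One test concentration per compound, 20 µM, with 3% DMSO overall | Schedule: 50 min enzyme reaction at room temperature, protected from light | Signal: Fluorescence intensity | Benchmarks: no-enzyme and uninhibited controls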
Scp-1 inhibitor: blocks human Scp-1 phosphatase activity; Q9GZU7; Recombinant Scp1, phosphopeptide, malachite green phosphate absorbance; inhibition, % at 20 µM; actives 0.88% (n = 340,000); AID 493091;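 active = inhibition above about 50% at 20 µM, limit read from the data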;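 note: plate controls were DMSO wells with enzyme for no effect and wells lacking enzyme for full effect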
Target sequence (Q9GZU7 76-261 limits assumed): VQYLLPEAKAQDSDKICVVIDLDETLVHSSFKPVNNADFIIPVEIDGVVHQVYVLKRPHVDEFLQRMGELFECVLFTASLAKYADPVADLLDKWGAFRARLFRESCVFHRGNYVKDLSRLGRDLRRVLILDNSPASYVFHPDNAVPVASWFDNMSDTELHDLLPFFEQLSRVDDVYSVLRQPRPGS
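Material – SCP-1 phosphatase catalytic domain, residues 76-261 · Buffer or medium – Acidic Tris acetate buffer with magnesium and detergent · Also added – Phospho 17-mer peptide substrate · Compound – single 20 µM dose, 1% DMSO · Times – 45 min room-temperature reaction, 5 min colour, 30 min stabiliser · Technique – Phosphate-binding colour reagent, absorbance read at 630 nm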
SUMO1-SIM PPI: modulators of human SUMO1-mediated protein-protein interactions. actives 0.33% (n = 360,000). AID 602429. SUMO1 binding to a labelled peptide, TR-FRET, 1 h. inhibition, % at 20 µM. P63165; in the data active = inhibition above about 37%
Target sequence (P63165 whole entry, looked up): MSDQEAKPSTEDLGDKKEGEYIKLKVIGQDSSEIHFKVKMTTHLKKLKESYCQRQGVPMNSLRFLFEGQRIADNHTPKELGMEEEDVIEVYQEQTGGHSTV
Starred values were filed as active, the others as inactive; x = not tested or not shown; + = active, no number. Hits are enriched below; roughly 1.7% of the tested compounds scored in any of these assays.

SMILES	DNMT1 inh	STEP block	LMPTP inh	Scp-1 inhibitor	SUMO1-SIM PPI
CCn1c2ccccc2nc2cc3c(cc21)c(Cl)c(=O)c1ccccc13	61*	3	5	x	21
O=C(c1cc(-c2cccc(Cl)c2)nc2ccccc12)N1CCN(c2ccccn2)CC1	-2	1	6	0	-3
Cc1cc(/C=N/NC(N)=S)c(O)c(/C=N/NC(N)=S)c1	53*	-1	1	12	-7
O=C(Nc1nnc(SCc2ccc(F)cc2)s1)C1CC(=O)N(c2ccc3c(c2)OCCO3)C1 (stereo not drawn)	0	-4	1	-1	6
COc1ccc2nc(C)cc(N/N=C/c3ccc(F)cc3)c2c1	55*	3	7	-3	-4
O=C(COCC(=O)Nc1cccc(C(F)(F)F)c1)Nc1cccc(C(F)(F)F)c1	-13	-1	3	-12	-3
CCN1/C(=C/c2ccc3cc(C)ccc3[n+]2CC)Sc2ccc3sccc3c21	21	16	84*	47	104*
Cn1c(SCC(=O)N/N=C/C=C/c2ccccc2[N+](=O)[O-])nc2ccccc21	5	2	-3	-10	-10
CCOc1ccc2nc(SCC(=O)NC(=O)NCc3ccco3)sc2c1	-6	-1	4	-7	2
COC(=O)C1=C(C)N(Cc2ccccc2)C(=NCCc2cccnc2)N[C@H]1c1ccccc1	3	-2	-1	6	1
Cc1nc(-c2ccccc2)sc1-c1nc(-c2ccncc2)ncc1S(=O)(=O)c1ccccc1	-4	0	6	12	47*
CCCCCC(=O)Nc1cc(S(=O)(=O)N2CCOCC2)ccc1N1CCCCC1	1	2	1	-3	7
c1ccc2c(Nc3nc(-c4ccncc4)nc4ccccc34)cccc2c1	-10	-2	2	-2	5
COc1ccc(C(=O)N=C2SC3CS(=O)(=O)CC3N2c2ccc(N(C)C)cc2)cc1OC (stereo not drawn)	9	5	-2	-7	-39
Nc1ccc(N)c(C(=O)O)c1	117*	96*	81*	96*	105*
CCCCn1c(N)c(N(CCOC)C(=O)c2ccc(Cl)c(S(=O)(=O)N3CCCCC3)c2)c(=O)[nH]c1=O	2	1	-1	10	-2
O=C(COc1ccc(S(=O)(=O)N2CCCC2)cc1)NCc1ccco1	18	3	0	26	2
O=C(CCCCCNC(=O)c1ccccc1)N/N=C/c1ccccc1O	2	-3	-2	-8	2
Cc1cc(N2CCN(c3nc(-c4ccc([N+](=O)[O-])cc4)cs3)CC2)c2ccccc2n1	-14	4	95*	4	-7
CCN1/C(=C\C=C(C(C)=O)C(C)=O)Sc2ccccc21	11	1	14	-7	-54
O=C(COC(=O)c1c2c(nc3ccccc13)/C(=C/c1cccc([N+](=O)[O-])c1)CCC2)NC1CCS(=O)(=O)C1 (stereo not drawn)	-16	0	0	2	-14
CCCCN(C(=O)c1cc2c(s1)CCC2)c1c(N)n(CC(C)C)c(=O)[nH]c1=O	27	1	5	18	8
Cc1cc(NC(=O)CSc2nc3ccccc3c(=O)n2Cc2ccccc2)no1	6	-4	0	-15	4
Cc1cc(C)n(Cc2ccc(C(=O)N/N=C/c3ccc(-c4ccc([N+](=O)[O-])cc4)o3)o2)n1	98*	99*	97*	102*	104*
O=C(O)COc1ccc(/C=N/n2c(COc3ccccc3)nc3ccccc3c2=O)cc1	0	-5	-2	1	57*
SMILES	DNMT1 inh	STEP block	LMPTP inh	Scp-1 inhibitor	SUMO1-SIM PPI
COc1ccc(C(OC(=O)c2ccco2)C(=O)NC(C)(C)C)cc1 (stereo not drawn)	2	-1	-2	-4	-2
Cc1cc(NC2CCCCC2)nc2ccccc12	2	-2	4	4	2
CCC(CO)Oc1cc(NC(=O)c2ccccc2F)c2ncn(C(C)C)c2c1 (stereo not drawn)	-30	2	-2	4	92*
CC1(c2ccc(Cl)cc2Cl)NC(=O)N(CC(=O)Nc2ccc3[nH]c(=O)[nH]c3c2)C1=O (stereo not drawn)	-1	3	0	-7	54*
Cc1cccc(N2CCN(C(=O)CN3C(=O)NC(C)(C4CC4)C3=O)CC2)c1C (stereo not drawn)	47	1	1	0	45*
Cc1ccc(C(=O)N2CCC(C)CC2)cc1NC1=NC2CS(=O)(=O)CC2S1 (stereo not drawn)	-2	-2	-1	-13	6
O=C(O)CN1CCNCCN(CC(=O)O)CCNCC1	9	-1	-4	-2	59*
CCN1/C(=C/C(C)=C/c2sc3ccccc3[n+]2CC)Sc2ccccc21	13	37	74*	-1	21
O=C(Nc1ccccc1)C1CCCN1C(=O)NCc1ccccc1 (stereo not drawn)	1	-4	1	-6	4
COc1ccc(-c2csc(/C(C#N)=C\c3ccc(O)c([N+](=O)[O-])c3)n2)cc1OC	-9	3	1	32	38*
NS(=O)(=O)c1ccc(-c2ccc(C=C3C(=O)c4ccccc4C3=O)o2)cc1	0	-2	8	-11	-4
CN1/C(=C/C=C(C#N)C#N)C=Cc2ccccc21	-1	0	16	-16	57*
Cc1ccc2c(c1C)NC(C(=O)O)C1CC=CC21 (stereo not drawn)	103*	20	63*	80*	86*
CC(Sc1nnc2ccccn12)C(=O)Nc1ccc2c(c1)OCCO2 (stereo not drawn)	-2	-1	0	1	104*
Cc1nc(NC(=O)c2cccc(-c3cc4ccccc4oc3=O)c2)ccc1Br	30	3	13	6	-1
CCC/C(C#Cc1ccc(N(C)C)cc1)=C1/c2ccccc2C(=O)N1c1ccccc1	10	-30	3	57*	-6
NC(=S)NN=C1Cc2cccc3cccc1c23	6	2	53*	8	-1
CCC(C)[C@@H](CN)NCC1(c2ccccc2)CC1 (stereo partly drawn)	0	-2	-3	5	37*
CCOc1ccc(C2C(C(=O)c3ccco3)=C(O)C(=O)N2CCCn2ccnc2)cc1OC (stereo not drawn)	1	-2	-2	-3	47*
COc1ccc(C(C)(O)c2nc(-c3cccs3)cs2)cc1 (stereo not drawn)	1	-3	0	x	-6
CCOc1ccc(-c2nnc(-c3snc(-c4ccc(F)cc4)c3N=CN(C)C)o2)cc1	1	-1	-1	5	47*
COc1ccc(OCc2cc(C(=O)N3CCOCC3)no2)c(Cl)c1	-1	2	0	-6	3
O=C(NCCc1ccccc1)c1ccc2nc(-c3ccco3)c(-c3ccco3)nc2c1	105*	6	59*	77*	27
O=C1C=C(N(CCO)Cc2ccccc2)c2ccccc2C1=O	77*	1	8	-3	32
CCn1c(=NC(=O)c2ccc(N3C(=O)CCC3=O)cc2)sc2c(OC)ccc(OC)c21	2	4	4	58*	-30
COc1cccc(NC(=O)CN(C)C(=O)c2ccc3c(c2)S(=O)(=O)N=C2CCCCCN23)c1	2	-1	0	7	-4
NC(=O)c1ccccc1NC(=O)/C=C/c1ccc(Cl)cc1	0	-2	1	6	0
